From ChEMBL document CHEMBL4513216, “Probing the Open Global Health Chemical Diversity Library for Multistage-Active Starting Points for Next-Generation Antimalarials” (ACS Infect Dis, 2020)

Experiment: Toxicity liver stage against HepG2, at 10uM
Assay type: cell-based
Parameters: test concentration 10 uM, cell line HepG2-A16-CD81EGFP
Conditions: human, HepG2-A16-CD81EGFP cells; read-out: INHIBITION
How it was run: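 Uninfected HepG2-A16-CD81EGFP cells, 3 × 10^3 per well, 1536-well, plated on prespotted compound at 10 μM final, parasite-free screening media added to match infected plates; puromycin 10 μM positive, DMSO 0.5% negative; run in parallel with 48 h PbLuc assay at 37 °C, 5% CO2; viability by CellTiter-Glo luminescence, normalized to controls.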

SMILES | cytotoxicity at 10 µM [%]
CC(=O)NC[C@H]1COCc2nc3c(C)cccc3n21 | 8.65
c1ccc(-c2nnc([C@H]3CCN(C4CCC4)C3)o2)cc1 | 1.74
CC1=C(c2ccc(Cl)cc2)S(=O)(=O)N=C1N1CCc2ccccc21 | -17.1
CCOC(=O)N1CCC(OC)c2ccccc2N(C)C(=O)C1 (stereo not drawn) | 7.58
O=C(NCCc1ccccn1)C1(n2cnnn2)CCCCC1 | 0.801
Cn1ccc2ccc(C(=O)Nc3nc[nH]n3)cc21 | -1.55
O=C(Cn1cnc2sccc2c1=O)NCCc1nnc2ccccn12 | 3.57
CC(C)(C)c1cc(=O)n2c(n1)SCC(C(=O)NCc1ccco1)C2 (stereo not drawn) | -15.1
CCNc1nc(N(C)C)nc(-n2cnc(SC)n2)n1 | 2.22
Cc1ccc(CN2CCN(CC(=O)Nc3ccc4nsnc4c3)CC2)o1 | -17.5
CCn1nc(C)c2nc(C)nc(NCCc3ccccc3)c21 | 25.2
O=C(O)c1cnc(N2CCC(O)CC2)nc1COc1ccc(F)cc1 | -7.52
COc1cc(OC)cc(C(=O)N2CCOCC2c2[nH]ncc2C)c1 (stereo not drawn) | 7.83
Cc1cccc(Nc2nccnc2C2CCCN2CC(=O)N(C)C)n1 (stereo not drawn) | -5.28
Cc1ccc(Nc2nccc(C3CN(CC(N)=O)C3)n2)nc1 | -1.91
Clc1ccc(CN2CCC3(CC2)CC(c2cccnc2)=NO3)cc1 | 17.5
O=C(Nc1ccccc1)N1CCn2c(nnc2C2CCCN2)C1 (stereo not drawn) | 2.91
O=C1Nc2ccccc2CN(CC2CC2)C12CCNC2 (stereo not drawn) | 6.09
FC(F)(F)Cn1nnnc1SCCN1CCCCC1 | -61.4
Cc1c(C(=O)N2CCS(=O)(=O)CC2)nnn1-c1ccc2ncccc2c1 | -5.82
Cc1ccnc(N2CCCC(c3nncn3C3CC3)C2)n1 (stereo not drawn) | -5.45
O=C(COCC1CC1)N1CCCC1c1nc(-c2ccccc2F)c[nH]1 (stereo not drawn) | -0.025
Cc1[nH]ncc1CCCNC(=O)N1CCC(C(N)=O)CC1 | -3.62

SMILES | cytotoxicity at 10 µM [%]
CN(Cc1cc(Br)cs1)Cc1nnsc1Cl | -7.38
O=C(CCc1ccccn1)NC1CCN(c2cccc(Cl)c2)C1 (stereo not drawn) | 17.1
O=C(Cc1cccc(O)c1)NC1CCN(c2cccc(Cl)c2)C1 (stereo not drawn) | 17.1
Cc1ccc(C(=O)OC(C)Cn2cccn2)c(=O)[nH]1 (stereo not drawn) | 3.35
Cc1ccc(CNC(CCO)C2CCCCC2)nc1 (stereo not drawn) | -37.4
Cc1nn(-c2ccc(F)cc2)c2[nH]nc(N)c12 | 13.6
COC(=O)CSCc1noc(-c2ccc(Cl)cc2)n1 | 1.94
COCCSCC(=O)NCc1ccnc(N(C)C)c1 | 9.88
Cn1cc(C(=O)Nc2ccc(CN3CCOCC3)cn2)cn1 | 6.95
CC(C)OCCNC1(c2ccc(F)cc2)CCOCC1 | -4.78
COc1ccc(CNC(=O)N(C)CC(C)(C)O)cc1OC | 6.89
CCc1nc2n(n1)CC(NCc1nc(C)c(C)o1)CC2 (stereo not drawn) | -11
Cc1nn(C)cc1C(=O)NC(CC(C)C)C(=O)Nc1cc[nH]n1 (stereo not drawn) | -2.33
COCc1cccc(C(=O)N2CCCN(C(=O)OCC(C)C)CC2)c1 | -10
CCCn1cc(NC(=O)c2ccc(N(C)CC)cc2)ccc1=O | -0.704
CC(C)c1nn(C)c(N(C)C)c1CNCc1ccnn1C | 0.926
O=C(C1SCCc2sccc21)N1CCN(CC(F)F)CC1 (stereo not drawn) | -4.5
CN(C)C(=O)c1cccc(NC(=O)CN2CCCCC2C2OCCO2)c1 (stereo not drawn) | -6.95
CCOc1ccc(CNC(C)c2cccc(S(=O)(=O)NC)c2)cc1 (stereo not drawn) | 16.1
Cc1ccc(N2CCCC(N(C)Cc3ccccn3)C2)nn1 (stereo not drawn) | -4.01
Cc1cc2n(n1)CC(CNC1CCN(C(=O)C3CC3)CC1)CN2 (stereo not drawn) | 5.17
CC(C)(C)S(=O)(=O)CCNC(=O)c1cnc(-c2ccccc2)nc1 | 2.92
CC(=O)NCCNC(=O)Nc1cccc(Cl)c1SC(F)F | -13.1

SMILES | cytotoxicity at 10 µM [%]
COc1ccc(CC(=O)NC2CCc3nc(C)cn3C2)cc1 (stereo not drawn) | 9.55
CCOC1CCN(C(=O)c2ccc(-n3ncc(C#N)c3N)cc2)CC1 | -1.1
COCCN(CC(C)C)C(=O)c1cccc(Nc2cnccn2)c1 | -9.59
CC(C#N)CNS(=O)(=O)c1ccc(Br)c(F)c1 (stereo not drawn) | -12.3
CN1CC(Nc2nc3c(cnn3C(C)(C)C)c(=O)[nH]2)CCC1=O (stereo not drawn) | -4.26
COc1ccc2c(c1)C(NCCc1ncc(C)s1)CCCO2 (stereo not drawn) | -3.86
Cc1cccn2cc(CNCc3cccc4c3OCCCO4)nc12 | 15.5
COCC(O)CN(C)c1ccnc2cc(Br)ccc12 (stereo not drawn) | 5.02
CC(C)c1noc(CCNC(=O)N2CCN(c3cccs3)CC2)n1 | -5.37
CCNc1cc2c(nn1)CCN(C(=O)c1cc3ccccc3[nH]c1=O)C2 | -1.41
Cc1occc1CNC(=O)C1CCCN1C(=O)C1CC1 (stereo not drawn) | 7.98
COc1cc(N2CCC3(CC2)CN(S(C)(=O)=O)c2ccccc23)ncn1 | 12.8
CC(C)CN1C(=O)CO[C@@H]2CNC[C@H]21 | -110
O=C(C1CCOC1)N1CCC2(CCN(Cc3nccs3)C2)CC1 (stereo not drawn) | -74.8
Cn1nc(CN2CCCCC2)c2c1CN(C(=O)c1ccccc1)C2 | 4.83
COc1ccc([C@@H]2CN(c3cc(OC)ncn3)C[C@H]2N(C)C)cc1 | 6.98
N[C@@H](C(=O)N1CCN(c2ccccc2Cl)C(=O)C1)c1ccccc1 | -0.823
CCO[C@H]1C[C@@H](O)C12CCN(S(=O)(=O)c1ccccc1OC)CC2 | 2.01
Cc1ccc(C)c2c(O)cc(CN3CCC(c4nncn4C)CC3)nc12 | -2.24
CCC[C@H]1CN(Cc2ccc(N(C)C)nc2)C[C@@H]1NS(=O)(=O)CC | -11.9
CC(C)c1cc(C(=O)N(C)C(C)c2nccs2)no1 (stereo not drawn) | -9.15
Cc1ccc(CN2CCN(C3CCC3)CC2CCO)o1 (stereo not drawn) | -2.46
Cn1ccnc1CN1CCC(Cn2cc(-c3ccncc3)nn2)CC1 | -4.5

SMILES | cytotoxicity at 10 µM [%]
CC(=O)NC1CCN(c2nc(N)nc3c2CCCC3)C1 (stereo not drawn) | 0.452
C=C(C)CN1CCC(n2cc(C3CCCC3)nn2)CC1 | 4.98
Cc1cc(C)c2[nH]c(=O)c(CN3CCCC4(C3)CN(C)C(=O)O4)cc2c1 (stereo not drawn) | -14.3
Nc1ccnc(-c2cc(NC3CCNCC3)nc3[nH]ccc23)c1 | 3.18
O=C(c1cn(CCN2CCCCC2)nn1)N1CCSCC1 | 2.34
COCC(=O)N1C[C@@H](C)[C@](O)(C(C)C)C1 | 1.69
N#Cc1ccccc1CN1CCCC(c2nccn2CC2CCC2)C1 (stereo not drawn) | -5.06
CCOc1ccc(Cl)cc1C(C(=O)O)N1CCCC1 (stereo not drawn) | 0.95
COCC(Nc1ncnc2sc(C)c(C)c12)c1ccnn1C (stereo not drawn) | -4.53
O=C(c1ccc2nccn2c1)N1CCC(CCn2cccn2)CC1 | -1.63
CC(C)c1cc(N(C)Cc2noc(C3CCCC3)n2)n2nccc2n1 | -0.0395
COc1ccc(OCC2CCCN(Cc3ccncc3)C2)cc1 (stereo not drawn) | -8.44
Cc1ccc(Cl)c(C)c1NC(=O)N1CCCN(Cc2ccccn2)CC1 | 0.617
O=C(O)c1cn(CC2CCCN(c3ccc4ccccc4n3)C2)nn1 (stereo not drawn) | -7.14
CCCS(=O)(=O)c1ncc(CN2CCC(CO)CC2)n1CC1CCCO1 (stereo not drawn) | 7
CC(C)(C)N1CC(C(=O)N2CCN(CCn3cccc3)CC2)CC1=O (stereo not drawn) | 18.7
Cc1cc(CNC2CCCN(Cc3noc(C4CC4)n3)C2)on1 (stereo not drawn) | -17.7
CC(OCC1CC1)C(=O)N1CCCN(Cc2nccn2C(C)C)CC1 (stereo not drawn) | -11.9
CC(Cc1ccccc1Cl)NC(=O)Nc1cnn(CC(N)=O)c1 (stereo not drawn) | -4.23
COc1ccc(COCC(O)CNC(=O)c2cc(C)oc2C)cc1 (stereo not drawn) | -13.3
Cc1ccc(-c2nc(CNC3CCc4ncnn4C3)co2)c(C)c1 (stereo not drawn) | -9.5
Cc1ccccc1CS(=O)(=O)CC(=O)NC1CCCCNC1=O (stereo not drawn) | -7.23
Cc1cc(C)c(OCC(=O)NS(=O)(=O)c2cccnc2)c(C)c1 | -1.35

SMILES | cytotoxicity at 10 µM [%]
Cc1cc(NC(=O)NCC(C)O)n(C)n1 (stereo not drawn) | 1.69
CC(C)c1nnc2n1CCN(CC(=O)N1CCc3ccccc3C1)C2 | -5.92
Cc1cccc(OCCC(=O)N2CCN(S(=O)(=O)N(C)C)CC2)c1C | 2.66
CCc1noc(C)c1C(=O)N1CCCC1c1c(C)nn(C)c1OC (stereo not drawn) | -12.1
CC(NC(=O)NCCCn1cccn1)c1ccc2c(c1)NC(=O)CO2 (stereo not drawn) | -5.07
COCc1nc(C(=O)N2CCCC2c2c(C)nn(C)c2C)cs1 (stereo not drawn) | -4.74
O=C(CCc1cccs1)N1CCCCC1Cn1cccn1 (stereo not drawn) | 1.54
Cc1nc(C)n(CC2CCCN2Cc2cc(C)on2)n1 (stereo not drawn) | 4.04
CC(C)OCc1ncn2c1CN(Cc1nccs1)CCC2 | -83.6
CC(=O)N1Cc2ccnn2CC(C(=O)NCc2cccnc2)C1 (stereo not drawn) | -97
O=C(C1CCOCC1)N1CCc2onc(COc3cccnc3)c2C1 | -69.6
CNC(=O)C1Cn2ccnc2C2(CCN(Cc3cccs3)CC2)O1 (stereo not drawn) | -70.6
COCC1c2c(cnn2C)CCN1C(=O)c1cccn1C (stereo not drawn) | -94.1
O=C(c1ccc(O)cc1)N1C[C@@H]2CCN(c3cccnc3)C[C@@H]2C1 | -50.9
Cn1cc(C[C@H]2[C@H](O)CCN2Cc2ccncc2)cn1 | -78.5
O=C(c1ccccc1F)N1CCC2(CC1)CC(Oc1ccccn1)CO2 (stereo not drawn) | -113
Cc1noc([C@]23COC[C@H]2CN(C(=O)CN(C)C)C3)n1 | -104
c1cncc(C2COC3(CCN(Cc4ccsc4)CC3)C2)c1 (stereo not drawn) | -3.74
c1ccc(CN2C[C@H]3CC[C@@H](C2)N(Cc2nnc(C4CC4)o2)C3)cc1 | -8.42
CC(c1cn2ncsc2n1)n1cc2[nH]cccc-2c1=O (stereo not drawn) | -3.74
COc1cccc(CNCC2(COc3cccnc3)C[C@@H](O)[C@@H](O)C2)c1 (stereo partly drawn) | -5.57
